{
  "source": "paper PMC11989202",
  "about": "(Molecular cancer research : MCR, 2025)",
  "key": {"DR5 [1]": {"tested_on": "DR5", "experiment": "DR5 immunoblot, MDA-MB-468 cells", "type": "cell-based", "conditions": "MDA-MB-468, 24 h; for Effect on DDA-induced DR5 upregulation and oligomerization: with 2.5 μM dMtcyDTDO, 20 μM CEAPIN-A7, 10 μM KIRA-6, 10 μM AMG-44; for DR5 levels and disulfide bonding (electrophoretic mobility): non-reducing immunoblot, dFtcyDTDO 2.5 μM, Tunicamycin 500 ng/ml, PERKi alone"}, "DR5 [2]": {"tested_on": "DR5", "experiment": "DR5 immunoblot with autophagy/lysosome inhibitors", "type": "cell-based", "conditions": "inhibitor alone, absence of DDA treatment, versus vehicle"}, "protein synthesis": {"tested_on": "protein synthesis", "experiment": "Protein synthesis assay", "type": "cell-based", "conditions": "24 h pre-treatment, 2 h pulse"}, "[3]": {"tested_on": "MDA-MB-468 breast cancer cells", "experiment": "MTT cell viability assay, MDA-MB-468", "type": "cell-based", "conditions": "72 h", "procedure,_shortened": "(§1)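 Cells in 10% FBS–DMEM were seeded at 7,500 per well and kept 24 h at 37°C, then exposed to test compound for 72 h at 37°C. After medium removal they received 0.5 mg/ml MTT in PBS for 1 h at 37°C. Formazan was dissolved in DMSO and absorbance read at 570 and 690 nm. At least quadruplicate technical and three biological replicates were run.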"}, "MET [4]": {"tested_on": "MET", "experiment": "MET/PCSK9 maturation", "type": "cell-based", "conditions": "MDA-MB-468, PERKi alone 1 μM, 24 h"}, "MET [5]": {"tested_on": "MET", "experiment": "MET/PCSK9 maturation", "type": "cell-based", "conditions": "HepG2, PERKi alone 1 μM, 24 h", "procedure,_shortened": "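HepG2 cells were grown in 10% FBS–DMEM at 37°C and 5% CO₂, then treated for 24 h. Cell lysates were run on immunoblots, under reducing conditions for MET.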"}, "WM793 melanoma cells": {"tested_on": "WM793 melanoma cells", "experiment": "MTT cell viability assay, WM793", "type": "cell-based", "conditions": "72 h", "procedure,_shortened": "as §1"}, "DR5 [6]": {"tested_on": "DR5", "experiment": "DR5 immunoblot, HaCaT keratinocytes", "type": "cell-based, human", "conditions": "2.5 μM, 24 h, reducing immunoblot"}, "DR5 [7]": {"tested_on": "DR5", "experiment": "DR5 immunoblot, MCF10A cells", "type": "cell-based", "conditions": "non-transformed MCF10A, 2.5 μM, 24 h, reducing immunoblot"}, "DcR2": {"tested_on": "DcR2", "experiment": "DcR2 immunoblot", "type": "cell-based", "conditions": "after dFtcyDTDO treatment"}, "DR5 [8]": {"tested_on": "DR5", "experiment": "DR5 immunoblot, T47D cells", "type": "cell-based", "conditions": "2.5 μM, 24 h, reducing immunoblot"}, "[9]": {"experiment": "Metabolic stability in human liver microsomes", "conditions": "supplemented with NADPH (1 mM); substrate 10 μM; 1 mg/ml protein"}, "012/LVM2/LR10 tumors": {"tested_on": "012/LVM2/LR10 tumors", "experiment": "012/LVM2/LR10 xenograft tumor study, H&E tumor histology", "type": "in vivo", "conditions": "10 mg/kg dMtcyDTDO, 20 days, mice bearing 012/LVM2/LR10 tumors, versus vehicle"}},
  "note": "Read-outs that look alike come from different tables or passages of the source.",
  "data": [
    {"molecule": "Cc1ccc2cc(-c3c(C)ccc(C(=O)c4c(-c5ccccc5)n(C)n(-c5ccccc5)c4=O)c3N)ccc2n1", "note": "[AMG44]", "values": [
      {"measurement": "Effect on DDA-induced DR5 upregulation and oligomerization", "setting": "DR5 [1]", "value": "potentiated DDA-induced DR5 upregulation and oligomerization"}
    ]},
    {"molecule": "CO/C1=C\\C(C)=C\\[C@@H](C)[C@@H](O)[C@@H](C)C/C(C)=C/C=C/[C@H](OC)[C@@H]([C@@H](C)[C@@H](O)[C@H](C)[C@@]2(O)C[C@@H](O)[C@H](C)[C@@H](C(C)C)O2)OC1=O", "note": "[Bafilomycin A1]", "values": [
      {"measurement": "DR5 levels", "setting": "DR5 [2]", "value": "increased levels of monomeric and oligomeric DR5 isoforms"}
    ]},
    {"molecule": "O=C(Nc1cnn(Cc2ccc(C(F)(F)F)cc2C(F)(F)F)c1)c1cc(-c2ccco2)on1", "note": "[CEAPIN-A7]", "values": [
      {"measurement": "Effect on DDA-induced DR5 upregulation and oligomerization", "setting": "DR5 [1]", "value": "without effect"}
    ]},
    {"molecule": "CCN(CC)CCCC(C)Nc1ccnc2cc(Cl)ccc12", "note": "(stereo not drawn) [Chloroquine]", "values": [
      {"measurement": "DR5 levels", "setting": "DR5 [2]", "value": "increased DR5 levels"}
    ]},
    {"molecule": "CC(C)(C)c1nc(-c2ccc(NC(=O)Nc3cccc(C(F)(F)F)c3)c3ccccc23)c2c(N)nccn12", "note": "[KIRA-6]", "values": [
      {"measurement": "Effect on DDA-induced DR5 upregulation and oligomerization", "setting": "DR5 [1]", "value": "negated DR5 and TNFR1 upregulation by DDA treatment"}
    ]},
    {"molecule": "Cn1cc(-c2ccc3c(c2)CCN3C(=O)Cc2cccc(C(F)(F)F)c2)c2c(N)ncnc21", "note": "[PERKi]", "values": [
      {"measurement": "Protein synthesis (3H-Leucine incorporation) in the presence of Tunicamycin", "setting": "protein synthesis", "value": "increased protein synthesis"},
      {"measurement": "Protein synthesis (3H-Leucine incorporation) in the presence of dFtcyDTDO", "setting": "protein synthesis", "value": "further decreased protein synthesis"},
      {"measurement": "Cell viability (MTT)", "setting": "[3]; PERKi alone", "value": "little effect on cell viability"},
      {"measurement": "Effect on dFtcyDTDO cytotoxicity (MTT)", "setting": "[3]; combination with dFtcyDTDO", "value": "strongly potentiated dFtcyDTDO cytotoxicity"},
      {"measurement": "MET or PCSK9 processing", "setting": "MET [4]", "value": "no effect on MET or PCSK9 processing"},
      {"measurement": "MET or PCSK9 processing", "setting": "MET [5]", "value": "no effect on MET or PCSK9 processing"},
      {"measurement": "Cell viability (MTT)", "setting": "WM793 melanoma cells; PERKi alone", "value": "little effect on cell viability"},
      {"measurement": "Effect on dFtcyDTDO cytotoxicity (MTT)", "setting": "WM793 melanoma cells; combination with dFtcyDTDO", "value": "strongly potentiated dFtcyDTDO cytotoxicity"},
      {"measurement": "DR5 levels and disulfide bonding (electrophoretic mobility)", "setting": "DR5 [1]", "value": "no discernable effect"}
    ]},
    {"molecule": "CC(C)(O)CNc1ncc(-c2ccnc(Nc3ccnc(Cl)c3)n2)c(CC2CC2)n1", "note": "[VPS34i]", "values": [
      {"measurement": "DR5 levels", "setting": "DR5 [2]", "value": "increased DR5 expression to a similar extent as Bafilomycin"}
    ]},
    {"molecule": "O=S1(=O)CC2CC(F)C(F)CC2CS1", "note": "(stereo not drawn) [dFtcyDTDO]", "values": [
      {"measurement": "DR5 levels", "setting": "DR5 [6]", "value": "did not increase DR5 levels"},
      {"measurement": "DR5 levels", "setting": "DR5 [7]", "value": "did not increase DR5 levels"},
      {"measurement": "DcR2 levels", "setting": "DcR2", "value": "upregulation of DcR2"},
      {"measurement": "t1/2 in human liver microsomes", "value": "> 60", "unit": "min"},
      {"measurement": "DR5 levels", "setting": "DR5 [8]", "value": "increased DR5 levels"},
      {"measurement": "DR5 levels and disulfide bonding (electrophoretic mobility)", "setting": "DR5 [1]", "value": "altered DR5 levels and disulfide bonding"}
    ]},
    {"molecule": "CO[C@H]1C[C@@H]2CS(=O)(=O)SC[C@H]2C[C@@H]1OC", "note": "[dMtcyDTDO]", "values": [
      {"measurement": "DR5 levels", "setting": "DR5 [6]", "value": "did not increase DR5 levels"},
      {"measurement": "DR5 levels", "setting": "DR5 [7]", "value": "did not increase DR5 levels"},
      {"measurement": "t1/2 in human liver microsomes", "setting": "[9]", "value": 47.9, "unit": "min"},
      {"measurement": "Breast tumor tissue histology (H&E)", "setting": "012/LVM2/LR10 tumors", "value": "extensive death of tumor tissue"}
    ]},
    {"molecule": "O=S1(=O)CC2CCCCC2CS1", "note": "(stereo not drawn) [tcyDTDO]", "values": [
      {"measurement": "t1/2 in human liver microsomes", "value": 11.9, "unit": "min"}
    ]},
    {"molecule": "Tunicamycin", "values": [
      {"measurement": "DR5 levels and disulfide bonding (electrophoretic mobility)", "setting": "DR5 [1]", "value": "increased DR5 levels without altering its mobility"}
    ]}
  ]
}
